Laboratory results as given in PMC6828636 (European Journal of Drug Metabolism and Pharmacokinetics, 2019).

Columns and labels:
BCRP [1] = target: T1, BCRP (Homo sapiens, UniProt Q9UNQ0); assay: BCRP inhibition in Caco-2 cells; format: in vitro ADME
T1 sequence (Q9UNQ0 1-655): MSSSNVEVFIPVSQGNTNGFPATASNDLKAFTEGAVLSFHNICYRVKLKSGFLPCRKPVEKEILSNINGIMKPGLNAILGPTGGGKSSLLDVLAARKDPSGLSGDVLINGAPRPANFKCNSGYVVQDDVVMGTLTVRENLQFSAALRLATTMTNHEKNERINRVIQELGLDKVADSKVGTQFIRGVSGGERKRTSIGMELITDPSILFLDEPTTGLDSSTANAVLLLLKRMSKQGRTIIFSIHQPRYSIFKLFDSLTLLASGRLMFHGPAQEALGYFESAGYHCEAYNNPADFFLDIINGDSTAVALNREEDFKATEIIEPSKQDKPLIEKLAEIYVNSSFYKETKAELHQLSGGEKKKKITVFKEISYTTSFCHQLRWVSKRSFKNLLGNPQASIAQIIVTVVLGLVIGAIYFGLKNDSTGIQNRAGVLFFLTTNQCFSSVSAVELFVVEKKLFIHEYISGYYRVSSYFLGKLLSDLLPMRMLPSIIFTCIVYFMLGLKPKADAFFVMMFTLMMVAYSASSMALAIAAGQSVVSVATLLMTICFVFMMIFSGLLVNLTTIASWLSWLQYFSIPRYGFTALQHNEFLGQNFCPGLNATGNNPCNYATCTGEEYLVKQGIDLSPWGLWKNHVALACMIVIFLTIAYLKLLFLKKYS
Outline: (§1)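 Efflux transporter inhibition in Caco-2 monolayers. Test compound at 0.25–60 μM. Probe/reference-inhibitor pairs were digoxin/cyclosporin A (P-gp) and cladribine/Ko143 (BCRP). Probe transport was measured with and without test compound, and IC50 was derived from that inhibition.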

[2] = rodents; cited from earlier work
[3] = format: in vivo, human; conditions: healthy male volunteers
BCRP [4] = target: T1, BCRP; assay: Efflux in CPT-B1 cells; format: in vitro ADME; conditions: Caco-2
Outline: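 Bidirectional transport was measured in wildtype Caco-2 cells and in proprietary derivatives with reduced BCRP (CPT-B1) or P-gp (CPT-P1) expression. Test compound was used at 0.5, 2 and 10 μM in wildtype cells and at 2 μM in the reduced-expression lines. Probe substrates served as positive controls and reference inhibitors as negative controls. Efflux ratios were calculated.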

NTCP = NTCP (Homo sapiens, UniProt Q14973); assay: NTCP uptake inhibition in transfected HEK cells; format: in vitro ADME
Outline: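 HEK cells overexpressing NTCP, OAT1, OAT3, OATP2B1, OCT1 or OCT2 were incubated with probe substrate. Pairs were estrone 3-sulfate/cyclosporin A (NTCP), PAH/probenecid (OAT1), furosemide/probenecid (OAT3), estrone 3-sulfate/glibenclamide (OATP2B1), 3H-MPP+/decynium 22 (OCT1) and 3H-MPP+/imipramine (OCT2). IC50 was determined with and without test compound, at ≤50 µM for the parent and ≤10 µM for the metabolite.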

CYP3A4 = conditions: healthy volunteers; ref data on file; cited from earlier work
P-gp = P-gp (Homo sapiens, UniProt P08183); assay: P-gp inhibition in Caco-2 cells; format: in vitro ADME
Outline: as §1

CYP1A2 = format: in vitro ADME; conditions: primary human hepatocytes, three donors, 3 days dosing, 0.005–10 mg/l
[5] = cited from earlier work
UGT1A1 = target: T2, UGT1A1 (Homo sapiens, UniProt P22309); assay: UGT1A1 inhibition in human liver microsomes; format: in vitro ADME; conditions: read-out: Ki, UGT1A1
T2 sequence (P22309 26-533): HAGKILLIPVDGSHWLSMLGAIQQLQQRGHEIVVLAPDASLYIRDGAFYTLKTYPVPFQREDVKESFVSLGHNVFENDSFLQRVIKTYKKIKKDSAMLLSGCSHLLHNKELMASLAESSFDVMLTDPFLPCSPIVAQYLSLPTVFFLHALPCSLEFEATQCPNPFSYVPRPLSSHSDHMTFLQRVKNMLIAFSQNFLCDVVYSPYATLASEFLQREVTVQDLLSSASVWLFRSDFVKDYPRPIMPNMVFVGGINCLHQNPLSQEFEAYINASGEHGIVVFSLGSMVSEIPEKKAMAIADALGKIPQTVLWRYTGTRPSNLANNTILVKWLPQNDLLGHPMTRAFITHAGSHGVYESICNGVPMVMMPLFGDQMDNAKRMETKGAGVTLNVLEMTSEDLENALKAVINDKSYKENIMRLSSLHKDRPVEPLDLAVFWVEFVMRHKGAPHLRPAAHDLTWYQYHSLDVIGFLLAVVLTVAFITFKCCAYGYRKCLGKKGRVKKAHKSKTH
Outline: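 Glucuronidation of UGT-selective substrates was measured in human liver microsomes with and without test compound, using a rank-order approach. Standard inhibitors for each isoform were incubated in parallel as positive controls.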

BCRP [6] = target: T1, BCRP; assay: Efflux in BCRP-MDCK cells; format: in vitro ADME; conditions: reduced in the presence of BCRP-specific inhibitor Ko143

NTCP, sequence (Q14973 whole entry): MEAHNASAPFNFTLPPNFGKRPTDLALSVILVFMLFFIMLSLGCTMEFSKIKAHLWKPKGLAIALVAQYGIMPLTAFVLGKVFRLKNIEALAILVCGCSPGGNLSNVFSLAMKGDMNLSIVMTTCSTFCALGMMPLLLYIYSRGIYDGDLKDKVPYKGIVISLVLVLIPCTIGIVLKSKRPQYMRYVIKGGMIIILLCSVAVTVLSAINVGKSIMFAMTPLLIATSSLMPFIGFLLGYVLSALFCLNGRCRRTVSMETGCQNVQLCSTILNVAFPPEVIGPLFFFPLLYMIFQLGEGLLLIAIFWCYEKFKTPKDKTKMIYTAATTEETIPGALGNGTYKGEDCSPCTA
P-gp, sequence (P08183 whole entry): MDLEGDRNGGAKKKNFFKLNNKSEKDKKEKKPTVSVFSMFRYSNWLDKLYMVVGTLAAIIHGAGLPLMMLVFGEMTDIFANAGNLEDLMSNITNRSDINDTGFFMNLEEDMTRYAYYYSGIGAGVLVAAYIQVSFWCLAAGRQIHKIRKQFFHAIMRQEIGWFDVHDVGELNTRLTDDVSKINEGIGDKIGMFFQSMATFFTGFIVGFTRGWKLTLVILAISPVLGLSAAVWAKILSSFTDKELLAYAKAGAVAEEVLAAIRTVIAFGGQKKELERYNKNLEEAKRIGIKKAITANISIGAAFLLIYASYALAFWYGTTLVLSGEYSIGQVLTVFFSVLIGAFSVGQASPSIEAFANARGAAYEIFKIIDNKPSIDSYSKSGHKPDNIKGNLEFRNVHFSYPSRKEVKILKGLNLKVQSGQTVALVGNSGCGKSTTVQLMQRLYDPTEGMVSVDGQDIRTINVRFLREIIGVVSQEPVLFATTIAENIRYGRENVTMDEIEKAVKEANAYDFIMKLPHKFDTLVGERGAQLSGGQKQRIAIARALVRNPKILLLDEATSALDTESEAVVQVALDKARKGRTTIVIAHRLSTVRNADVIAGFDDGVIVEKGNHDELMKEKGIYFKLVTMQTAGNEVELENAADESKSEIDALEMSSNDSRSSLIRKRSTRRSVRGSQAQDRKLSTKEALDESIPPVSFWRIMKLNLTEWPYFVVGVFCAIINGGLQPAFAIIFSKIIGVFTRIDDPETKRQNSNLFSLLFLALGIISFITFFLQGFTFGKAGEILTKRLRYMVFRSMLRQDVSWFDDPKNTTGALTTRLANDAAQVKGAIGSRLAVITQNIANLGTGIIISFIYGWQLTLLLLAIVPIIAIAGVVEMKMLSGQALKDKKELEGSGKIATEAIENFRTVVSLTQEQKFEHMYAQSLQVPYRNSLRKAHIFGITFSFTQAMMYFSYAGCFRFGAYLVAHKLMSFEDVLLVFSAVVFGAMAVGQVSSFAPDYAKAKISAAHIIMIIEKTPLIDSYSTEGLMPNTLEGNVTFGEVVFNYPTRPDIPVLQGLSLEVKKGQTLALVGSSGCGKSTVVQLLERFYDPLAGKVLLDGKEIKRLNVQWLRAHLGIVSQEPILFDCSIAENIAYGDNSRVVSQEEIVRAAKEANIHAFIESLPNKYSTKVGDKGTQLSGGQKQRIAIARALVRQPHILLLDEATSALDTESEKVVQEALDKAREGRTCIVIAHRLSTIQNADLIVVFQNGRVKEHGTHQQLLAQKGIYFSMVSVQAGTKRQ

SMILES	IC50 (BCRP [1])	penetration of the blood-brain barrier [2]	safety with concomitant dabigatran etexilate or midazolam [3]	efflux ratio at 2 μM (BCRP [4])	IC50 (NTCP)	share of clearance attributed to CYP3A4 metabolism (CYP3A4)	IC50 (P-gp)	maximal fold induction of CYP1A2 (CYP1A2)	fraction unbound in human plasma, fold lower compared with darolutamide [5]	Ki (UGT1A1)	efflux ratio (BCRP [6])
CC(O)c1cc(C(=O)N[C@@H](C)Cn2ccc(-c3ccc(C#N)c(Cl)c3)n2)[nH]n1 (some centres unmarked) [Darolutamide, darolutamide]	1.3 µM	low penetration	No safety concerns were identified	36	> 50 µM	30%	16.4 µM				
CC(=O)c1cc(C(=O)N[C@@H](C)Cn2ccc(-c3ccc(C#N)c(Cl)c3)n2)[nH]n1 [Keto-darolutamide, keto-darolutamide]								< 2 fold	~ 40 fold	8.13 µM	> 2
